Twelve compounds from ChEMBL document CHEMBL2176883, “Aminopiperidine sulfonamide Cav2.2 channel inhibitors for the treatment of chronic pain” (J Med Chem, 2012) can be followed below.

The subject of series [1] is Rattus norvegicus. In words: Antinociceptive activity in rat assessed as reversal of complete Freund's adjuvant-induced pain at 10 mg/kg, po after 3 hrs. The series is classed as functional. An outline of the steps: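 Rats had complete Freund's adjuvant-induced inflammatory pain and got oral dosing. Allodynia was read at 1 and 3 h postdose. Percent reversal per rat = (postdose − predose)/(preinjury − predose). Groups had at least six animals, reported as mean + SEM.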

Series [2] in a line: Plasma concentration in rat complete Freund's adjuvant-induced pain model at 30 mg/kg, po after 3 hrs. Type of series: ADME, organism-based. On the set-up: dose 30 mg/kg, route oral. An outline of the steps:
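Satellite rats in CFA inflammatory pain study, 30 mg/kg po; plasma exposure (μM) at 3 h, n = 2, standard deviation.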

Series [3] has as its system Rattus norvegicus. In words: Antinociceptive activity in rat assessed as reversal of complete Freund's adjuvant-induced pain at 30 mg/kg, po after 3 hrs. The series is classed as functional. The method, boiled down:
(§1)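 In the rat CFA inflammatory pain model, compound was given orally at 30 mg/kg and allodynia was read at 1 and 3 h postdose. Average % reversal = (postdose − predose)/(preinjury − predose) for each rat, n = 6. Plasma exposure at 3 h was measured in satellite rats (n = 2).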

The subject of series [4] is Rattus norvegicus. Nature of the series: Antinociceptive activity in rat assessed as reversal of complete Freund's adjuvant-induced pain at 30 mg/kg, po after 1 hr. The series is classed as functional. The method, boiled down:
as §1

Series [5] can be described thus: Half life in rat at 3 mg/kg, po and 1 mg/kg, iv. Type of series: ADME, organism-based. The following applies: in vivo. An outline of the steps:
(§2)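 Rat pharmacokinetics from iv and po arms: 0.6 mg/kg iv with 1.8 mg/kg po, or 1 mg/kg iv with 3 mg/kg po. AUC was normalized to po dose (μM·h·kg/mg). Clearance (mL/min/kg) and half-life come from the iv arm, and F% is oral bioavailability.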

The nature of series [6]: Plasma clearance in rat at 3 mg/kg, po and 1 mg/kg, iv. The series is classed as ADME, organism-based. An outline of the steps:
as §2

The subject of series [7] is Rattus norvegicus. Nature of the series: Dose normalized AUC in rat at 3 mg/kg, po and 1 mg/kg, iv. Type of series: ADME, organism-based. The following applies: in vivo. An outline of the steps: as §2
Series [8] in a line: Oral bioavailability in rat at 3 mg/kg. The series is classed as ADME, organism-based. The following applies: in vivo. An outline of the steps:
as §2

Series [9] can be described thus: Metabolic stability in rat liver microsomes assessed as compound remaining at 1 uM after 1 hr. The following applies: read-out: Stability. The series is classed as ADME, Microsome. The method, boiled down: (§3)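 Compound at 1 μM was incubated with human or rat liver microsomes (1 mg/mL) for 1 h, and the percentage of parent remaining was determined.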
The nature of series [10]: Metabolic stability in human liver microsomes assessed as compound remaining at 1 uM after 1 hr. The series is classed as ADME, Microsome. Conditions: read-out: Stability. An outline of the steps:
as §3
In general terms: Liver microsomes are a subcellular fraction often used to study metabolism.

The target in series [11] is T1, Cav1.2 (Homo sapiens, UniProt Q13936). In words: Inhibition of Cav1.2 assessed as inhibition of calcium flux at 3 uM by cell based FLIPR assay. The method, boiled down: (§4)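 Cav1.2 counterscreen using a related calcium-influx FLIPR assay, run as % inhibition at single concentrations or as a titration.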
For orientation: A change in cytosolic calcium serves as a functional read-out for many receptors and channels.

The target in series [12] is T1, Cav1.2. Nature of the series: Inhibition of Cav1.2 assessed as inhibition of calcium flux at 1 uM by cell based FLIPR assay. The method, boiled down: as §4
Series [13] addresses T2, hERG (Homo sapiens, UniProt Q12809). In words: Displacement of [35S]-MK-0499 from human ERG at 10 uM. Conditions: probe [35S]-MK-0499. An outline of the steps: (§5)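 hERG binding was measured as displacement of 35S-labeled MK-0499 at single test concentrations.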
The target in series [14] is T2, hERG. In words: Displacement of [35S]-MK-0499 from human ERG at 1 uM. The following applies: probe [35S]-MK-0499. The method, boiled down: as §5
(In general: Loss of bound radioactivity is the signal in a displacement assay; it reports binding, not function.)

Series [15] deals with T3, Voltage-dependent N-type calcium channel subunit alpha-1B (Homo sapiens, UniProt Q00975). Nature of the series: Inhibition of Cav2.2 expressed HEK293 cells assessed as inhibition of calcium flux by FLIPR assay in presence of 30 mM of potassium. Type of series: cell-based. An outline of the steps: (§6)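 Calcium influx was read with a calcium-sensitive dye on FLIPR Tetra in CBK cells expressing α1B-1, α2-δ and β3a with Kir2.3. Cells were preincubated with compound in 30 mM K+, then channels were opened by 1:1 addition of 140 mM K+ solution. Compounds were screened at 1 μM, then titrated over 10 points (0.001–30 μM) in quadruplicate, mean ± SD. Values are averages of n ≥ 3.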
Target sequence in this assay (Q00975 whole entry): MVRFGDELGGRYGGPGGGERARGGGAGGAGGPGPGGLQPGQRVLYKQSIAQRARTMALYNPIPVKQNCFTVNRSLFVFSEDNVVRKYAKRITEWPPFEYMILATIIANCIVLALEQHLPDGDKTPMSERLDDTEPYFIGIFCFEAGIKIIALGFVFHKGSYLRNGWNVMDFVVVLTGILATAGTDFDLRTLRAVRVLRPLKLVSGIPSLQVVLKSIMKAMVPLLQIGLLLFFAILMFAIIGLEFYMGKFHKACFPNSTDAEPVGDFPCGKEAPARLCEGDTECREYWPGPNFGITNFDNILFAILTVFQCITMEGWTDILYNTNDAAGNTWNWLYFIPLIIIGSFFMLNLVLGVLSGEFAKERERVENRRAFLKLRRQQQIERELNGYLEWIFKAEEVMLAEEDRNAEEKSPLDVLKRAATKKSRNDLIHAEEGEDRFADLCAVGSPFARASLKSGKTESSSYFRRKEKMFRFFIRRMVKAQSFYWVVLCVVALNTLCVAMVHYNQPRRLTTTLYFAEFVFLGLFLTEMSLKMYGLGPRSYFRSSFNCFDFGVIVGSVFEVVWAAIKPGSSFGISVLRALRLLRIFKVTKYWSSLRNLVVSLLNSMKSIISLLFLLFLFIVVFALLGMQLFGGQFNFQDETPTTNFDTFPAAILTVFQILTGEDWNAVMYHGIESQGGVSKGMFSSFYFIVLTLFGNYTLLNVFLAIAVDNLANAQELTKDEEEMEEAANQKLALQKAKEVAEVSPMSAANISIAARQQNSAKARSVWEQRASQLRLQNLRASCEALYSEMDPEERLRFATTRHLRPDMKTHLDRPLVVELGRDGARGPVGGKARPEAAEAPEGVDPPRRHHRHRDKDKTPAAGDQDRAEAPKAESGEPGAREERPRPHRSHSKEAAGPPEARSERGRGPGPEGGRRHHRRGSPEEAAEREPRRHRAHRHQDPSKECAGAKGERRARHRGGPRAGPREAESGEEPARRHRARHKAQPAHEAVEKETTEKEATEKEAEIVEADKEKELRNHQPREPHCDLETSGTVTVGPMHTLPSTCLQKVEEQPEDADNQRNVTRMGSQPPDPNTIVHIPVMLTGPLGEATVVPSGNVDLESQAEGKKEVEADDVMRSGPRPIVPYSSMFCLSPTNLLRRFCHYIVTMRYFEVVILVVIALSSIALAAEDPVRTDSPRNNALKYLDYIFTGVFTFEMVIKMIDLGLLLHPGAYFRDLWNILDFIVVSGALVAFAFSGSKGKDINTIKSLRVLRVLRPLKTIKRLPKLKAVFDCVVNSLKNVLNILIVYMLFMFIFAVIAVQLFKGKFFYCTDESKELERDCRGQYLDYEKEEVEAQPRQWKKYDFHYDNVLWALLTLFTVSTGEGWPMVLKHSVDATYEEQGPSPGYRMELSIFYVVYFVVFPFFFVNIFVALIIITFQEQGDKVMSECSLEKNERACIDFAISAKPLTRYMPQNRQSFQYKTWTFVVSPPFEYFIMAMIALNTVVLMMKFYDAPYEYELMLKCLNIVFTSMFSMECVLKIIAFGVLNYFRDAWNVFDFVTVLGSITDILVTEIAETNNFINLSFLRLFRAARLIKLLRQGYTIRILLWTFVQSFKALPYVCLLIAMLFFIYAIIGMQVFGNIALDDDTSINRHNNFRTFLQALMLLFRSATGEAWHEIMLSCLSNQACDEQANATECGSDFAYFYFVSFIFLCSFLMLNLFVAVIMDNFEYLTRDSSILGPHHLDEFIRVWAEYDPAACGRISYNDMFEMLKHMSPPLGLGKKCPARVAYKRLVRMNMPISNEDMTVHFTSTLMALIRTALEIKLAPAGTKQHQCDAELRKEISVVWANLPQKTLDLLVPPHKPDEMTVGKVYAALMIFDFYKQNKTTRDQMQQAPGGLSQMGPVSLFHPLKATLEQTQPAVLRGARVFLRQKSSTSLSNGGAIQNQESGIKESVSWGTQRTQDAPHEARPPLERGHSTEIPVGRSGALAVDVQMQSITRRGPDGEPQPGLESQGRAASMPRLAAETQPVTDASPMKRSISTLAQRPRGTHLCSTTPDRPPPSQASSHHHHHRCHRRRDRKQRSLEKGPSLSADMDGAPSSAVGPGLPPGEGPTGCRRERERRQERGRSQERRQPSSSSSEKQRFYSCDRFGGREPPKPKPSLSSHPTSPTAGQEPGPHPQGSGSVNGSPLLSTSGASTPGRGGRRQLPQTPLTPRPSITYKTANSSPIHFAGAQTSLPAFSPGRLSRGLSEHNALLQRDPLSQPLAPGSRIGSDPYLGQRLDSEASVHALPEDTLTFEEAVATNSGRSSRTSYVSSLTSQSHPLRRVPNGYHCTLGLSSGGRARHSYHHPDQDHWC

The target of series [16] is T3, Voltage-dependent N-type calcium channel subunit alpha-1B. In words: Inhibition of Cav2.2 expressed HEK293 cells assessed as inhibition of calcium flux at 1 uM by FLIPR assay. Type of series: cell-based. An outline of the steps: as §6
Target sequence in this assay (Q00975 whole entry, looked up): as the sequence (Q00975 whole entry) above
Series [17] concerns Rattus norvegicus. In words: Analgesic activity in rat SNL neuropathic pain model assessed as reversal of mechanical allodynia at 10 mg/kg, po after 1 hr. Type of series: functional.
Series [18] can be described thus: Oral bioavailability in rat. The following applies: in vivo. The series is classed as ADME, organism-based. An outline of the steps:
as §2

Series [19] can be described thus: Plasma clearance in rat. Type of series: ADME, organism-based. The method, boiled down: as §2
In series [20] the test system is Rattus norvegicus. In words: Dose normalized AUC in po dosed rat. Conditions: in vivo. The series is classed as ADME, organism-based. The method, boiled down:
as §2

Series [21] addresses T3, Voltage-dependent N-type calcium channel subunit alpha-1B. Nature of the series: Inhibition of Cav2.2 expressed HEK293 cells assessed as inhibition of calcium flux by FLIPR assay in presence of 4 mM of potassium. The series is classed as cell-based. The method, boiled down: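 HEK-293-derived CBK cells coexpress α1B-1, α2-δ and β3a with Kir2.3. Compound was incubated in 4 mM K+ bath, holding about −90 mV. Ca2+ influx was read with a Ca-sensitive dye on FLIPR Tetra. Ten-point titrations ran 0.001–30 μM in quadruplicate, averaged ± SD to give IC50.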
Target sequence in this assay (Q00975 whole entry): as above

The target of series [22] is Voltage-dependent L-type calcium channel subunit alpha-1C (Homo sapiens, UniProt Q13936). In words: Inhibition of Cav1.2 assessed as inhibition of calcium flux by cell based FLIPR assay. An outline of the steps:
as §4

T2 sequence (Q12809 whole entry): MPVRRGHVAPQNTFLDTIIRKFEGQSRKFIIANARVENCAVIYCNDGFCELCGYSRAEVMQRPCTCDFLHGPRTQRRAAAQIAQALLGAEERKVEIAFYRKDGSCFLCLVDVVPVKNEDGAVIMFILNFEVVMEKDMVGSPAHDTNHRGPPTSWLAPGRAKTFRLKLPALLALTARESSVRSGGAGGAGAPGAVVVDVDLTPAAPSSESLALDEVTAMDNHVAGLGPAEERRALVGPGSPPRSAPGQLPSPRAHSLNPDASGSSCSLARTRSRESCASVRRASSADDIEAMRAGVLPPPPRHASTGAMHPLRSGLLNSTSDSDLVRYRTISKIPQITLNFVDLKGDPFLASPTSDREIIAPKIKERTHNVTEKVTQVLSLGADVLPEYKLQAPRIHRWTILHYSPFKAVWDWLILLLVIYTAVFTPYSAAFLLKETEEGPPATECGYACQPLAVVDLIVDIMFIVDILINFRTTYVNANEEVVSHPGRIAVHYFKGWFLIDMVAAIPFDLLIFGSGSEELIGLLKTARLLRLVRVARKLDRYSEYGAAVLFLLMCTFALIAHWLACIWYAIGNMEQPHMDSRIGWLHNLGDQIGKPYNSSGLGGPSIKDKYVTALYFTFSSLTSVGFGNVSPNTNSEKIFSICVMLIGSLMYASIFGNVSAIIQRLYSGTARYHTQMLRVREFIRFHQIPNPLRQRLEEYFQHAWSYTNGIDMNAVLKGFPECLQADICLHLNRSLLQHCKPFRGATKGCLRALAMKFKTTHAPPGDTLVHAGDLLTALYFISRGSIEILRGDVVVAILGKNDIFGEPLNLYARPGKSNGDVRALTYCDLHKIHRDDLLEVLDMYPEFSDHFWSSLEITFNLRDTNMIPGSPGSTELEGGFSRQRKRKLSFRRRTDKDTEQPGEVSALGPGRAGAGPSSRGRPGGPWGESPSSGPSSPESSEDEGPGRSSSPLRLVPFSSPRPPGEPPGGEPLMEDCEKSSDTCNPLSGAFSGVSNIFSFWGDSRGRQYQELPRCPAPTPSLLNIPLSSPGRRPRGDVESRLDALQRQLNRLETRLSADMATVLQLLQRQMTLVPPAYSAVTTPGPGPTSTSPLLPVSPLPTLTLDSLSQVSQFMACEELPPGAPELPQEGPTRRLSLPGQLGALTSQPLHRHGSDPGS

In the case of `CC(C)C[C@H](CN)CC(=O)O` [PREGABALIN], the Activity in the series on Rattus norvegicus [1] was determined as 58%.

Take `CS(=O)(=O)c1ccccc1C(=O)N1CCC(N(C2CC2)S(=O)(=O)c2cccc(C(F)(F)F)c2)CC1`: the concentration at 3 h in [2] was 2400 nM. The Activity in the series on Rattus norvegicus [3] came out at 45%; with Rattus norvegicus [4] it was 47%. The compound also had a half-life in series [5] of 54.6 min. The compound also registered a clearance in series [6] of 36 mL/min/kg. In the series with Rattus norvegicus [7], this compound came in with an AUC/dose of 1.06 µM·kg·h/mg. For the same compound, the bioavailability in series [8] was found to be 100%. The remaining at 1 h, 1 µM worked out at 45% in series [9] and 73% in series [10]. Also, the inhibition at 3 µM on Cav1.2 [11] is 39%. For the same compound, the values for the inhibition at 1 µM on Cav1.2 [12] and on hERG [14] were 19% and 1%, respectively. The inhibition at 10 µM at hERG [13] was found to be 67%. The IC50 in series [15] is 660 nM.

As for `CS(=O)(=O)c1ccc(F)cc1C(=O)N1CCC(N(C2CC2)S(=O)(=O)c2ccccc2C(F)(F)F)CC1`, in series [16], the inhibition was 17%.

In the case of `COc1ccc2cc([C@H](C)C(=O)O)ccc2c1` [NAPROXEN], in the series on Rattus norvegicus [17], the Activity was 47%.

In [18], `CCCN(C1CCN(Cc2c(OC)cccc2OC)CC1)S(=O)(=O)c1cccc(C(F)(F)F)c1` registered a bioavailability of 4%. The same compound registered a clearance in series [19] of 169 mL/min/kg. Moreover, in the series with Rattus norvegicus [20], the AUC/dose amounted to 0.007 µM·kg·h/mg. Moreover, the figures for the IC50 in series [21], in [22] and in series [15] were 4800 nM, 3200 nM and 120 nM, respectively. Besides, the inhibition at 1 µM at hERG [14] is 91%.

For `NC(=O)c1cccc(C(=O)N2CCC(N(C3CC3)S(=O)(=O)c3cccc(C(F)(F)F)c3)CC2)c1`, the inhibition in [16] worked out at 0%.

As for `NC(=O)c1ccccc1C(=O)N1CCC(N(C2CC2)S(=O)(=O)c2cccc(C(F)(F)F)c2)CC1`, the inhibition at 3 µM at Cav1.2 [11] worked out at 17%. Moreover, on Cav1.2 [12], the inhibition at 1 µM amounted to 11%. For the same compound, in [16], the inhibition is 15%.

Take `CS(=O)(=O)c1cccc(C(=O)N2CCC(N(C3CC3)S(=O)(=O)c3cccc(C(F)(F)F)c3)CC2)c1`: the inhibition in series [16] was determined as 15%.

On hERG [14], `COc1cccc(OC)c1CN1CCC(N(C2CC2)S(=O)(=O)c2cccc(C(F)(F)F)c2)CC1` registered an inhibition at 1 µM of 70%. The IC50 in [15] stood at 60 nM.

With `C[C@@H](O)[C@@H]1NC(=O)[C@H](Cc2ccc(O)cc2)NC(=O)[C@@H]2C[C@@H](O)CN2C(=O)[C@H](CC(N)=O)NC(=O)[C@@H]2CSSC[C@@H]3NC(=O)[C@H](CO)NC(=O)[C@H](CO)NC(=O)CNC(=O)[C@@H]4C[C@@H](O)CN4C(=O)[C@H](CO)NC(=O)[C@H](CCCCN)NC(=O)[C@@H](N)CSSC[C@H](NC(=O)[C@H](CSSC[C@@H](C(=O)N[C@@H](Cc4ccc(O)cc4)C(N)=O)NC(=O)[C@H](CCCN=C(N)N)NC(=O)[C@H](CCCCN)NC1=O)NC(=O)[C@H](CC(N)=O)NC(=O)[C@H](Cc1ccc(O)cc1)NC(=O)[C@H](CO)NC(=O)[C@H]([C@@H](C)O)NC(=O)[C@@H]1C[C@@H](O)CN1C(=O)[C@H](CO)NC3=O)C(=O)N[C@@H](CCCN=C(N)N)C(=O)N[C@@H](CO)C(=O)N2`, the IC50 in series [21] turned out to be 20 nM; in series [15], 40 nM.

Consider `CS(=O)(=O)c1ccc(F)cc1C(=O)N1CCC(N(C2CC2)S(=O)(=O)c2cc(C(F)(F)F)ccc2F)CC1`, for which, in [15], the IC50 was determined as 2500 nM.

Take `O=C(c1cccc(OC(F)(F)F)c1)N1CCC(N(C2CC2)S(=O)(=O)c2cccc(C(F)(F)F)c2)CC1`: the inhibition at 3 µM on Cav1.2 [11] is 78%. The inhibition at 1 µM on Cav1.2 [12] was found to be 60%; at hERG [14], 4%. The compound further gave an inhibition at 10 µM on hERG [13] of 72%. In series [15], the IC50 came to 370 nM.

What is called half-life is the time in which the quantity being followed falls by half. In general, bioavailability refers to dose-corrected exposure relative to a reference, in per cent. The inhibition is how much of the control response was suppressed. As a reminder, the IC50 is the concentration that gives 50% inhibition.
